# Assay results: ChEMBL document CHEMBL1155297, “Synthesis, antimicrobial and antioxidant activities of substituted pyrazoles, isoxazoles, pyrimidine and thioxopyrimidine derivatives” (2009)
# Tests used:
# Assay type in all cases: functional
# Fusarium solani [1] = assay: Antifungal activity against Fusarium solani NCIM 1330 at 100 ug/disk after 48 hrs by agar disk diffusion method; conditions: NCIM 1330, 48 h, read-out: IZ
# In short: (§1)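 Fungal disc diffusion on nutrient agar plates pre-inoculated with each fungus. 6 mm sterile paper discs carried the compound in DMSO at the stated amount per disc. Plates were held at 37 °C, and inhibition-zone diameter was measured after 48 h. Values are the mean of three independent triplicate readings.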
# Fusarium solani [2] = assay: Antifungal activity against Fusarium solani NCIM 1330 at 200 ug/disk after 48 hrs by agar disk diffusion method; conditions: NCIM 1330, 48 h, read-out: IZ; in short: as §1
# Curvularia lunata [3] = assay: Antifungal activity against Curvularia lunata NCIM 716 at 100 ug/disk after 48 hrs by agar disk diffusion method; conditions: NCIM 716, 48 h, read-out: IZ; in short: as §1
# Curvularia lunata [4] = assay: Antifungal activity against Curvularia lunata NCIM 716 at 200 ug/disk after 48 hrs by agar disk diffusion method; conditions: NCIM 716, 48 h, read-out: IZ; in short: as §1
# Aspergillus niger [5] = assay: Antifungal activity against Aspergillus niger NCIM 596 at 100 ug/disk after 48 hrs by agar disk diffusion method; conditions: NCIM 596, 48 h, read-out: IZ; in short: as §1
# Aspergillus niger [6] = assay: Antifungal activity against Aspergillus niger NCIM 596 at 200 ug/disk after 48 hrs by agar disk diffusion method; conditions: NCIM 596, 48 h, read-out: IZ; in short: as §1
# Fusarium solani [7] = assay: Antifungal activity against Fusarium solani NCIM 1330 after 48 hrs by microdilution susceptibility method; conditions: NCIM 1330, 48 h
# In short: (§2)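 Broth microdilution MIC; fungal suspensions were inoculated into wells containing compound dissolved in DMSO. Incubation was at 36 °C for 48 h. MIC was recorded as the lowest concentration with no turbidity. Ketoconazole was the reference antifungal.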
# Curvularia lunata [8] = assay: Antifungal activity against Curvularia lunata NCIM 716 after 48 hrs by microdilution susceptibility method; conditions: NCIM 716, 48 h; in short: as §2
# Aspergillus niger [9] = assay: Antifungal activity against Aspergillus niger NCIM 596 after 48 hrs by microdilution susceptibility method; conditions: NCIM 596, 48 h; in short: as §2
# Staphylococcus aureus [10] = assay: Antibacterial activity against Staphylococcus aureus NCIM 5021 at 100 ug/disk after 24 hrs by agar disk diffusion method; conditions: NCIM 5021, 24 h, read-out: IZ
# In short: (§3)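 Agar disc diffusion on nutrient agar plates pre-inoculated with each bacterium. Sterile 6 mm filter-paper discs were moistened with compound in DMSO at the stated per-disc amount. Plates were incubated at 37 °C, and the growth-inhibition zone diameter was read after 24 h. Each determination was run in triplicate, and the mean of three independent readings is reported.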
# Staphylococcus aureus [11] = assay: Antibacterial activity against Staphylococcus aureus NCIM 5021 at 200 ug/disk after 24 hrs by agar disk diffusion method; conditions: NCIM 5021, 24 h, read-out: IZ; in short: as §3
# Bacillus subtilis [12] = assay: Antibacterial activity against Bacillus subtilis NCIM 2063 at 100 ug/disk after 24 hrs by agar disk diffusion method; conditions: NCIM 2063, 24 h, read-out: IZ; in short: as §3
# Bacillus subtilis [13] = assay: Antibacterial activity against Bacillus subtilis NCIM 2063 at 200 ug/disk after 24 hrs by agar disk diffusion method; conditions: NCIM 2063, 24 h, read-out: IZ; in short: as §3
# Klebsiella pneumoniae [14] = assay: Antibacterial activity against Klebsiella pneumoniae NCIM 2957 at 100 ug/disk after 24 hrs by agar disk diffusion method; conditions: NCIM 2957, 24 h, read-out: IZ; in short: as §3
# Klebsiella pneumoniae [15] = assay: Antibacterial activity against Klebsiella pneumoniae NCIM 2957 at 200 ug/disk after 24 hrs by agar disk diffusion method; conditions: NCIM 2957, 24 h, read-out: IZ; in short: as §3
# Proteus vulgaris [16] = assay: Antibacterial activity against Proteus vulgaris NCIM 2027 at 100 ug/disk after 24 hrs by agar disk diffusion method; conditions: NCIM 2027, 24 h, read-out: IZ; in short: as §3
# Proteus vulgaris [17] = assay: Antibacterial activity against Proteus vulgaris NCIM 2027 at 200 ug/disk after 24 hrs by agar disk diffusion method; conditions: NCIM 2027, 24 h, read-out: IZ; in short: as §3
# Staphylococcus aureus [18] = assay: Antibacterial activity against Staphylococcus aureus NCIM 5021 after 24 hrs by microdilution susceptibility method; conditions: NCIM 5021, 24 h
# In short: (§4)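 MIC by microdilution susceptibility; compounds in DMSO, bacterial suspensions inoculated into wells. Incubation was at 36 °C for 24 h. MIC is the lowest compound concentration showing no turbidity. Chloramphenicol served as reference antibacterial.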
# Bacillus subtilis [19] = assay: Antibacterial activity against Bacillus subtilis NCIM 2063 after 24 hrs by microdilution susceptibility method; conditions: NCIM 2063, 24 h; in short: as §4
# Klebsiella pneumoniae [20] = assay: Antibacterial activity against Klebsiella pneumoniae NCIM 2957 after 24 hrs by microdilution susceptibility method; conditions: NCIM 2957, 24 h; in short: as §4
# Proteus vulgaris [21] = assay: Antibacterial activity against Proteus vulgaris NCIM 2027 after 24 hrs by microdilution susceptibility method; conditions: NCIM 2027, 24 h; in short: as §4
# [22] = tested on: Radical scavenging activity; assay: Antioxidant activity assessed as DPPH free radical scavenging activity at 100 uM after 20 mins
# In short: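 DPPH scavenging: compound solutions were added to DPPH in dioxane/ethanol and kept at ambient temperature for 20 min. Absorbance was read at 517 nm. The test–control difference was expressed as percent DPPH radical scavenging.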
# [23] = Antioxidant activity assessed as nitric oxide production at 100 uM after 120 mins by Griess reagent method
# In short: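 Nitric oxide assay with Griess read-out. At intervals, 0.5 ml of incubation solution was mixed with 0.5 ml Griess reagent (1% sulfanilamide, 0.1% N-naphthylethylenediamine dihydrochloride, 2% o-phosphoric acid in water). The control received an equal amount of solvent and was handled identically.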
MIC (Fusarium solani [7]),MIC (Curvularia lunata [8]),MIC (Aspergillus niger [9]),MIC (Staphylococcus aureus [18]),MIC (Bacillus subtilis [19]),MIC (Klebsiella pneumoniae [20]),SMILES,zone of inhibition at 100 µg/disc (Fusarium solani [1]),zone of inhibition at 200 µg/disc (Fusarium solani [2]),zone of inhibition at 100 µg/disc (Curvularia lunata [3]),zone of inhibition at 200 µg/disc (Curvularia lunata [4]),zone of inhibition at 100 µg/disc (Aspergillus niger [5]),zone of inhibition at 200 µg/disc (Aspergillus niger [6]),zone of inhibition at 100 µg/disc (Staphylococcus aureus [10]),zone of inhibition at 200 µg/disc (Staphylococcus aureus [11]),zone of inhibition at 100 µg/disc (Bacillus subtilis [12]),zone of inhibition at 200 µg/disc (Bacillus subtilis [13]),zone of inhibition at 100 µg/disc (Klebsiella pneumoniae [14]),zone of inhibition at 200 µg/disc (Klebsiella pneumoniae [15]),zone of inhibition at 100 µg/disc (Proteus vulgaris [16]),zone of inhibition at 200 µg/disc (Proteus vulgaris [17]),other results
100 µg/mL,100 µg/mL,100 µg/mL,50 µg/mL,50 µg/mL,100 µg/mL,N=C1ON=C(N)C1C(CC(=O)c1ccc(Cl)cc1)C(=O)c1ccc(Cl)cc1 (configuration not stated),33 mm,35 mm,32 mm,34 mm,26 mm,28 mm,29 mm,32 mm,28 mm,30 mm,25 mm,27 mm,25 mm,26 mm,MIC (Proteus vulgaris [21]): 200 µg/mL; inhibition [22]: 89.6%; inhibition [23]: 90.3%
100 µg/mL,50 µg/mL,50 µg/mL,50 µg/mL,50 µg/mL,100 µg/mL,N=C1ON=C(N)C1C(CS(=O)(=O)c1ccc(Cl)cc1)S(=O)(=O)c1ccc(Cl)cc1 (configuration not stated),33 mm,35 mm,31 mm,33 mm,29 mm,32 mm,32 mm,33 mm,31 mm,34 mm,26 mm,29 mm,28 mm,30 mm,MIC (Proteus vulgaris [21]): 100 µg/mL; inhibition [22]: 94.5%; inhibition [23]: 95.4%

SMILES,MIC (Fusarium solani [7]),MIC (Curvularia lunata [8]),MIC (Aspergillus niger [9]),MIC (Staphylococcus aureus [18]),MIC (Bacillus subtilis [19]),MIC (Klebsiella pneumoniae [20]),zone of inhibition at 100 µg/disc (Fusarium solani [1]),zone of inhibition at 200 µg/disc (Fusarium solani [2]),zone of inhibition at 100 µg/disc (Curvularia lunata [3]),zone of inhibition at 200 µg/disc (Curvularia lunata [4]),zone of inhibition at 100 µg/disc (Aspergillus niger [5]),zone of inhibition at 200 µg/disc (Aspergillus niger [6]),zone of inhibition at 100 µg/disc (Staphylococcus aureus [10]),zone of inhibition at 200 µg/disc (Staphylococcus aureus [11]),zone of inhibition at 100 µg/disc (Bacillus subtilis [12]),zone of inhibition at 200 µg/disc (Bacillus subtilis [13]),zone of inhibition at 100 µg/disc (Klebsiella pneumoniae [14]),zone of inhibition at 200 µg/disc (Klebsiella pneumoniae [15]),zone of inhibition at 100 µg/disc (Proteus vulgaris [16]),zone of inhibition at 200 µg/disc (Proteus vulgaris [17]),other results
CC(=O)N1CCN(c2ccc(OCC3COC(Cn4ccnc4)(c4ccc(Cl)cc4Cl)O3)cc2)CC1 (configuration not stated) [KETOCONAZOLE],12.5 µg/mL,6.25 µg/mL,6.25 µg/mL,–,–,–,38 mm,42 mm,41 mm,44 mm,36 mm,39 mm,–,–,–,–,–,–,–,–,–
O=C(N[C@H](CO)[C@H](O)c1ccc([N+](=O)[O-])cc1)C(Cl)Cl [CHLORAMPHENICOL],–,–,–,6.25 µg/mL,6.25 µg/mL,12.5 µg/mL,–,–,–,–,–,–,35 mm,41 mm,38 mm,44 mm,37 mm,42 mm,42 mm,45 mm,MIC (Proteus vulgaris [21]): 12.5 µg/mL
